Assays:
[1] = Selectivity index, ratio of IC50 for cytotoxicity against human MRC5 cells to IC50 for antiproliferative activity against human MCF7 cells; conditions: MRC5 cells versus MCF7 cells
[2] = Selectivity index, ratio of IC50 for cytotoxicity against human MRC5 cells to IC50 for antiproliferative activity against human A2780 cells; conditions: MRC5 cells versus A2780 cells
[3] = tested on: MCF7; test: Cell cycle arrest in human MCF7 cells assessed as subG1 accumulation at 5 uM incubated for 24 hrs by propidium iodide based flow cytometry (reference value: 0.6 to 3 %); assay type: functional
[4] = tested on: MCF7; test: Cell cycle arrest in human MCF7 cells assessed as subG1 accumulation at 10 uM incubated for 24 hrs by propidium iodide based flow cytometry (reference value: 0.6 to 3 %); assay type: functional
[5] = tested on: MCF7; test: Cell cycle arrest in human MCF7 cells assessed as G1 accumulation at 1 uM incubated for 24 hrs by propidium iodide based flow cytometry (reference value: 49.6 to 55.1 %); assay type: functional
[6] = tested on: MCF7; test: Cell cycle arrest in human MCF7 cells assessed as G1 accumulation at 5 uM incubated for 24 hrs by propidium iodide based flow cytometry (reference value: 49.6 to 55.1 %); assay type: functional
[7] = tested on: MCF7; test: Cell cycle arrest in human MCF7 cells assessed as G1 accumulation at 10 uM incubated for 24 hrs by propidium iodide based flow cytometry (reference value: 49.6 to 55.1 %); assay type: functional
[8] = tested on: MCF7; test: Cell cycle arrest in human MCF7 cells assessed as S phase accumulation at 1 uM incubated for 24 hrs by propidium iodide based flow cytometry (reference value: 17.3 to 28.5 %); assay type: functional
[9] = tested on: MCF7; test: Cell cycle arrest in human MCF7 cells assessed as S phase accumulation at 5 uM incubated for 24 hrs by propidium iodide based flow cytometry (reference value: 17.3 to 28.5 %); assay type: functional
[10] = tested on: MCF7; test: Cell cycle arrest in human MCF7 cells assessed as S phase accumulation at 10 uM incubated for 24 hrs by propidium iodide based flow cytometry (reference value: 17.3 to 28.5 %); assay type: functional
[11] = tested on: MCF7; test: Cell cycle arrest in human MCF7 cells assessed as G2/M phase accumulation at 1 uM incubated for 24 hrs by propidium iodide based flow cytometry (reference value: 17.2 to 26.8 %); assay type: functional
[12] = tested on: MCF7; test: Cell cycle arrest in human MCF7 cells assessed as G2/M phase accumulation at 5 uM incubated for 24 hrs by propidium iodide based flow cytometry (reference value: 17.2 to 26.8 %); assay type: functional
[13] = tested on: MCF7; test: Cell cycle arrest in human MCF7 cells assessed as G2/M phase accumulation at 10 uM incubated for 24 hrs by propidium iodide based flow cytometry (reference value: 17.2 to 26.8 %); assay type: functional
[14] = tested on: MCF7; test: Induction of apoptosis in human MCF7 cells assessed as viable cells at 1 uM incubated for 24 hrs by annexin V FITC and propidium iodide staining based flow cytometry (reference value: 76 to 95.9 %); assay type: functional; conditions: MCF7, 24 h, read-out: Activity
[15] = tested on: MCF7; test: Induction of apoptosis in human MCF7 cells assessed as viable cells at 5 uM incubated for 24 hrs by annexin V FITC and propidium iodide staining based flow cytometry (reference value: 76 to 95.9 %); assay type: functional; conditions: MCF7, 24 h, read-out: Activity
[16] = tested on: MCF7; test: Induction of apoptosis in human MCF7 cells assessed as viable cells at 10 uM incubated for 24 hrs by annexin V FITC and propidium iodide staining based flow cytometry (reference value: 76 to 95.9 %); assay type: functional; conditions: MCF7, 24 h, read-out: Activity
[17] = tested on: MCF7; test: Induction of apoptosis in human MCF7 cells assessed as early apoptotic cells at 1 uM incubated for 24 hrs by annexin V FITC and propidium iodide staining based flow cytometry (reference value: 0 to 9 %); assay type: functional
[18] = tested on: MCF7; test: Induction of apoptosis in human MCF7 cells assessed as early apoptotic cells at 5 uM incubated for 24 hrs by annexin V FITC and propidium iodide staining based flow cytometry (reference value: 0 to 9 %); assay type: functional
[19] = tested on: MCF7; test: Induction of apoptosis in human MCF7 cells assessed as early apoptotic cells at 10 uM incubated for 24 hrs by annexin V FITC and propidium iodide staining based flow cytometry (reference value: 0 to 9 %); assay type: functional
[20] = tested on: MCF7; test: Induction of apoptosis in human MCF7 cells assessed as late apoptotic cells at 1 uM incubated for 24 hrs by annexin V FITC and propidium iodide staining based flow cytometry (reference value: 0 to 2.5 %); assay type: functional
[21] = tested on: MCF7; test: Induction of apoptosis in human MCF7 cells assessed as late apoptotic cells at 5 uM incubated for 24 hrs by annexin V FITC and propidium iodide staining based flow cytometry (reference value: 0 to 2.5 %); assay type: functional
[22] = tested on: MCF7; test: Induction of apoptosis in human MCF7 cells assessed as late apoptotic cells at 10 uM incubated for 24 hrs by annexin V FITC and propidium iodide staining based flow cytometry (reference value: 0 to 2.5 %); assay type: functional
[23] = tested on: MCF7; test: Induction of apoptosis in human MCF7 cells assessed as necrotic cells at 1 uM incubated for 24 hrs by annexin V FITC and propidium iodide staining based flow cytometry (reference value: 4.1 to […]); assay type: functional
[24] = tested on: MCF7; test: Induction of apoptosis in human MCF7 cells assessed as necrotic cells at 5 uM incubated for 24 hrs by annexin V FITC and propidium iodide staining based flow cytometry (reference value: 4.1 to […]); assay type: functional
[25] = tested on: MCF7; test: Induction of apoptosis in human MCF7 cells assessed as necrotic cells at 10 uM incubated for 24 hrs by annexin V FITC and propidium iodide staining based flow cytometry (reference value: 4.1 to […]); assay type: functional
[26] = tested on: MCF7; test: Induction of apoptosis in human MCF7 cells incubated for 24 hrs by annexin V FITC and propidium iodide staining based flow cytometry; assay type: functional, cell-based
[27] = tested on: MCF7; test: Antiproliferative activity against human MCF7 cells assessed as cell viability at 5 uM incubated for 48 hrs by MTT assay (reference value: 100 %); assay type: functional; conditions: MCF7, 48 h, read-out: Activity
In short: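 Preliminary single-dose screen by MTT assay. MCF-7 cells grown in DMEM/10% FBS were exposed to 5 μM compound for 48 h, and growth% was determined. Values are mean ± S.D., n = 6.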

[28] = Selectivity index, ratio of IC50 for cytotoxicity against human MRC5 cells to IC50 for antiproliferative activity against human HT-29 cells; conditions: MRC5 cells versus HT-29 cells
[29] = tested on: Rattus norvegicus; test: Antiinflammatory activity against albino rats assessed as inhibition of carrageenan-induced paw edema at 0.5 mmol, po measured after 2 hrs relative to control; assay type: functional
In short: (§1)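 Carrageenan rat paw edema (Winter method) in male and female adult albino rats (100-140 g). […] Swelling inhibition expressed as % of control at 2-4 h after carrageenan injection.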

[30] = tested on: Rattus norvegicus; test: Antiinflammatory activity against albino rats assessed as inhibition of carrageenan-induced paw edema at 0.5 mmol, po measured after 4 hrs relative to control; assay type: functional; in short: as §1

Row | Structure (SMILES) | selectivity ratio [1] | selectivity ratio [2] | Activity [3] [%] | Activity [4] [%] | Activity [5] [%] | Activity [6] [%] | Activity [7] [%] | Activity [8] [%] | Activity [9] [%] | Activity [10] [%] | Activity [11] [%] | Activity [12] [%] | Activity [13] [%] | viability at 1 µM [14] [%] | viability at 5 µM [15] [%] | viability at 10 µM [16] [%] | Activity [17] [%] | Activity [18] [%] | Activity [19] [%] | Activity [20] [%] | other results
1 | CCC1SCC(=O)N1c1c(C#N)c2n(c1C(=O)Nc1ccccc1)CCC2 (stereo not given) | 3 to 15 | 3 to 15 | 2.4 | 8.9 | 56.4 | 59.4 | 59.1 | 20.6 | 17.8 | 14.2 | 15.6 | 15.8 | 14.1 | 80.1 | 77.8 | 66.6 | 11.5 | 14.3 | 19.5 | 7.5 | Activity [21]: 6.9%; Activity [22]: 10.3%; Activity [23]: 1%; Activity [24]: 0.9%; Activity [25]: 3.7%; Activity [26]: Dose-dependent effect
2 | CC(C)C/C=N/c1c(C#N)c2n(c1C(=O)Nc1ccc(Br)cc1)CCC2 | 39 to 258 | 39 to 258 | 0.9 | 0.7 | 30.8 | 30.2 | 29.6 | 55.6 | 55.1 | 55.2 | 12.4 | 14.4 | 15.1 | 55.4 | 58.9 | 57.6 | 13.3 | 16.5 | 15.6 | 10.5 | viability at 5 µM [27]: 56%; selectivity ratio [28]: 39 to 258; inhibition (INH) [29]: 18.13%; inhibition (INH) [30]: 30.82%; Activity [21]: 11.2%; Activity [22]: 12.2%; Activity [23]: 20.8%; Activity [24]: 13.4%; Activity [25]: 14.7%
